Type in all cases: functional
Test [1] has as its system Colletotrichum camelliae. The test is described as follows: Antifungal activity against Colletotrichum camelliae assessed as inhibition of mycelial growth at 500 ug/mL measured after 5 days of cultivation. The note with it: 120 h, read-out: GI. In short, it runs like this:
(§1)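 Volatile constituents emulsified with emulsifier 0203-B (0.01% in medium) and mixed into PDA at 100, 500, 1000, 1500 or 2000 µg/mL in 9 cm plates. A 4 mm mycelial disk cut from a 4-day-old culture was placed centrally. Incubation was 5 days at 25 °C. Colony diameter was the mean of two readings. Inhibition = (C−T)×100/C against untreated and emulsifier controls. Three replicates.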

Test [2] deals with Colletotrichum camelliae. The test is described as follows: Antifungal activity against Colletotrichum camelliae assessed as inhibition of mycelial growth measured after 5 days of cultivation. The settings on record: 120 h. The gist of the method:
as §1

For test [3], the system named is Colletotrichum camelliae. The test is described as follows: Antifungal activity against Colletotrichum camelliae assessed as inhibition of mycelial growth at 2000 ug/mL measured after 5 days of cultivation. The settings on record: 120 h, read-out: GI. In short, it runs like this:
as §1

Test [4] relates to Colletotrichum camelliae. The test is described as follows: Antifungal activity against Colletotrichum camelliae assessed as inhibition of mycelial growth at 100 ug/mL measured after 5 days of cultivation. The settings on record: 120 h, read-out: GI. In short, it runs like this:
as §1

The subject of test [5] is Colletotrichum camelliae. The test is described as follows: Antifungal activity against Colletotrichum camelliae assessed as inhibition of mycelial growth at 1500 ug/mL measured after 5 days of cultivation. The note with it: 120 h, read-out: GI. The gist of the method:
as §1

Test [6] concerns Colletotrichum camelliae. The test is described as follows: Antifungal activity against Colletotrichum camelliae assessed as inhibition of mycelial growth at 1000 ug/mL measured after 5 days of cultivation. The settings on record: 120 h, read-out: GI. In short, it runs like this: as §1

≈ marks a conversion by molar mass, not a printed value.

`C=C[C@]1(C)CC[C@@H](C(C)(C)O)O1` [(E)-LINALOOL OXIDE]: the inhibition of growth at 500 µg/mL in test [1] amounted to 40.7%. Besides, the MIC in test [2] is greater than 2380 µg/mL. Moreover, the inhibition of growth at 2000 µg/mL in test [3] came to 57.4%. Moreover, in test [4], the inhibition of growth at 100 µg/mL was 37%. Further, the inhibition of growth at 1500 µg/mL in test [5] came out at 48.1%. The inhibition of growth at 1000 µg/mL in test [6] turned out to be 44.4%.

As for `OCc1ccccc1` [BENZYL ALCOHOL], in test [1], the inhibition of growth at 500 µg/mL was 46.3%. Moreover, the MIC in test [2] worked out at 2600 µg/mL (≈ 24 mM). The inhibition of growth at 2000 µg/mL in test [3] came out at 83.3%. Moreover, the inhibition of growth at 100 µg/mL in test [4] turned out to be 44.4%. The inhibition of growth at 1500 µg/mL in test [5] was 68.5%. Further, in test [6], the inhibition of growth at 1000 µg/mL was determined as 61.1%.

Regarding `CC/C=C\CCO` [CIS-3-HEXENOL], in test [1], the inhibition of growth at 500 µg/mL was 44.4%. Besides, in test [2], the MIC was greater than 2120 µg/mL. Further, in test [3], the inhibition of growth at 2000 µg/mL was determined as 79.6%. Further, the inhibition of growth at 100 µg/mL in test [4] came out at 42.6%. In addition, in test [5], the inhibition of growth at 1500 µg/mL was 74.1%. For the same compound, the inhibition of growth at 1000 µg/mL in test [6] came out at 61.1%.

As for `C=C[C@]1(C)CC[C@H](C(C)(C)O)O1` [CIS-FURANOID], the inhibition of growth at 500 µg/mL in test [1] stood at 40.7%. The MIC in test [2] is greater than 2380 µg/mL. Further, the inhibition of growth at 2000 µg/mL in test [3] is 57.4%. The inhibition of growth at 100 µg/mL in test [4] stood at 37%. Further, the inhibition of growth at 1500 µg/mL in test [5] came out at 48.1%. In addition, in test [6], the inhibition of growth at 1000 µg/mL amounted to 44.4%.

For `CC(C)=CCC/C(C)=C/CO` [GERANIOL], the inhibition of growth at 500 µg/mL in test [1] turned out to be 100%. Also, in test [2], the MIC came out at 440 µg/mL (≈ 2.85 mM). Further, the inhibition of growth at 2000 µg/mL in test [3] worked out at 100%. The inhibition of growth at 100 µg/mL in test [4] was 58.1%. Further, the inhibition of growth at 1500 µg/mL in test [5] worked out at 100%. Further, in test [6], the inhibition of growth at 1000 µg/mL is 100%.

As to `C=CC(C)(O)CCC=C(C)C` (stereo not drawn) [LINALOOL], the inhibition of growth at 500 µg/mL in test [1] came out at 46.3%. Also, in test [2], the MIC was found to be 1380 µg/mL (≈ 8.92 mM). Also, the inhibition of growth at 2000 µg/mL in test [3] was determined as 100%. In test [4], the inhibition of growth at 100 µg/mL is 37%. The inhibition of growth at 1500 µg/mL in test [5] came out at 100%. In test [6], the inhibition of growth at 1000 µg/mL turned out to be 50%.

On to `COC(=O)c1ccccc1O` [METHYL SALICYLATE], for which the inhibition of growth at 500 µg/mL in test [1] is 50%. For the same compound, in test [2], the MIC was 1770 µg/mL (≈ 11.6 mM). Further, the inhibition of growth at 2000 µg/mL in test [3] turned out to be 100%. Also, the inhibition of growth at 100 µg/mL in test [4] turned out to be 42.6%. The inhibition of growth at 1500 µg/mL in test [5] was determined as 100%. For the same compound, in test [6], the inhibition of growth at 1000 µg/mL worked out at 55.6%.

For `OCCc1ccccc1` [PHENYLETHYL ALCOHOL], the inhibition of growth at 500 µg/mL in test [1] is 46.3%. For the same compound, the MIC in test [2] is 2040 µg/mL (≈ 16.7 mM). The inhibition of growth at 2000 µg/mL in test [3] came to 92.6%. Moreover, the inhibition of growth at 100 µg/mL in test [4] is 51.9%. Further, the inhibition of growth at 1500 µg/mL in test [5] turned out to be 85.2%. For the same compound, the inhibition of growth at 1000 µg/mL in test [6] was found to be 70.4%.

For the origin of these results see ChEMBL document CHEMBL3045126, “Antifungal activities of major tea leaf volatile constituents toward Colletorichum camelliae Massea” (2006).
